pIC50: −log10 of the molar value. Values after ≈ are worked out from the molar mass of the structure shown. Active and inactive are the calls of the source. No cut-off for these calls is given here.
How the values were obtained:
[1] = Therapeutic index, ratio of CC50 for human A549 cells to MIC for Streptococcus pneumoniae ATCC 49619; type: toxicity; conditions: read-out: TI
A549 = assay: Cytotoxicity against human A549 cells after 48 to 72 hrs by MTT assay; type: cell-based
[2] = Therapeutic index, ratio of CC50 for human HepG2 cells to MIC for Streptococcus pneumoniae ATCC 49619; type: toxicity; conditions: read-out: TI
Enterobacter cloacae = assay: Antibacterial activity against Enterobacter cloacae ATCC 13047 after 20 hrs by CLSI based-broth microdilution method; type: functional; conditions: subsp. cloacae ATCC 13047, 20 h
Acinetobacter baumannii = assay: Antibacterial activity against Acinetobacter baumannii ATCC 19606 after 20 hrs by CLSI based-broth microdilution method; type: functional; conditions: ATCC 19606 = CIP 70.34 = JCM 6841, 20 h
HepG2 = assay: Cytotoxicity against human HepG2 cells after 48 to 72 hrs by MTT assay; type: cell-based
Pseudomonas aeruginosa = assay: Antibacterial activity against Pseudomonas aeruginosa ATCC 27853 after 20 hrs by CLSI based-broth microdilution method; type: functional; conditions: ATCC 27853, 20 h
Klebsiella pneumoniae = assay: Antibacterial activity against Klebsiella pneumoniae ATCC 700603 after 20 hrs by CLSI based-broth microdilution method; type: functional; conditions: ATCC 700603, 20 h
Streptococcus pneumoniae [3] = assay: Antibacterial activity against Streptococcus pneumoniae ATCC 49619 after 20 hrs by CLSI based-broth microdilution method; type: functional; conditions: ATCC 49619, 20 h
Escherichia coli = assay: Antibacterial activity against Escherichia coli ATCC 25922 after 20 hrs by CLSI based-broth microdilution method; type: functional; conditions: ATCC 25922, 20 h
[4] = Haemolytic activity in human erythrocytes at 0.1 to 10 ug/ml relative to control; type: ADME, cell-based, Erythrocyte; conditions: read-out: Activity
Summary of the method: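 Human erythrocytes washed in 150 mM NaCl, resuspended in PBS pH 7.4 (2% blood); compound at final 0.1, 1 and 10 μg/mL (0.5% DMSO) for 45 min at 37 °C, n = 6; spun at 500g, 4 °C; supernatant absorbance read at 540 nm; 1% Triton X-100 as positive and PBS as negative control; % lysis calculated.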

Streptococcus agalactiae = assay: Antibacterial activity against Streptococcus agalactiae ATCC 12386 after 20 hrs by CLSI based-broth microdilution method; type: functional; conditions: ATCC 12386, 20 h
[5] = Inhibition of N-terminal SmBiT-fused Bacillus subtilis RNAP subunit beta' CH region expressed in Escherichia coli BL21(DE3)pLysS interaction with C- terminal LgBiT-fused Bacillus subtilis RNA polymerase sigma factor SigA expressed in Escherichia coli BL21(DE3)pLysS preincubated for 10 mins followed by RNA polymerase sigma factor SigA addition and measured after 10 mins by nano-glo luciferase assay
Summary of the method: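 Split-luciferase complementation in PBS: N-SmBiT-CH (2.5 μM stock) mixed with compound at desired concentrations, 10 min at 37 °C. C-LgBiT-σA (2.5 μM stock) then added, another 10 min at 37 °C. Equal volume of Nano-Glo substrate added and luminescence read. No-drug control included. Run in triplicate with technical repeats.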

Staphylococcus aureus [6] = assay: Antibacterial activity against Staphylococcus aureus ATCC 29213 after 20 hrs by CLSI based-broth microdilution method; type: functional; conditions: ATCC 29213, 20 h
Streptococcus pyogenes = assay: Antibacterial activity against Streptococcus pyogenes ATCC 19615 after 20 hrs by CLSI based-broth microdilution method; type: functional; conditions: ATCC 19615, 20 h
[7] = system: Staphylococcus saprophyticus; assay: Antibacterial activity against Staphylococcus saprophyticus ATCC 15305 after 20 hrs by CLSI based-broth microdilution method; type: functional; conditions: subsp. saprophyticus ATCC 15305, 20 h
Enterococcus faecalis = assay: Antibacterial activity against Enterococcus faecalis ATCC 19433 after 20 hrs by CLSI based-broth microdilution method; type: functional; conditions: ATCC 19433, 20 h
[8] = system: Staphylococcus epidermidis; assay: Antibacterial activity against Staphylococcus epidermidis ATCC 12228 after 20 hrs by CLSI based-broth microdilution method; type: functional; conditions: ATCC 12228, 20 h
Staphylococcus aureus [9] = assay: Antibacterial activity against Staphylococcus aureus ATCC 25923 after 20 hrs by CLSI based-broth microdilution method; type: functional; conditions: ATCC 25923, 20 h
Streptococcus pneumoniae [10] = assay: Antibacterial activity against Streptococcus pneumoniae ATCC 49619 assessed as reduction in pneumolysin release at 0.25 to 0.5 times MIC incubated for 16 to 20 hrs by Western blot analysis; type: functional, organism-based
Summary of the method: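 Overnight static culture in brain–heart infusion broth, with or without serially diluted compound; rifampicin and ceftriaxone controls at twofold dilutions from 2 to 0.002 μg/mL; untreated control. […] Western blot probed with rabbit polyclonal anti-pneumolysin (1:1000) and HRP anti-rabbit secondary, ECL chemiluminescence; band intensity normalized to untreated control.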

Streptococcus pneumoniae [11] = assay: Antibacterial activity against Streptococcus pneumoniae ATCC 49619 after 16 to 20 hrs by CLSI based-broth microdilution method; type: functional

Row | SMILES | MIC (Enterobacter cloacae) | MIC (Acinetobacter baumannii) | MIC (Pseudomonas aeruginosa) | MIC (Klebsiella pneumoniae) | MIC (Streptococcus pneumoniae [3]) | MIC (Escherichia coli) | MIC (Streptococcus agalactiae) | pIC50 [5] | MIC (Staphylococcus aureus [6]) | MIC (Streptococcus pyogenes) | MIC [7] | MIC (Enterococcus faecalis) | MIC [8] | MIC (Staphylococcus aureus [9]) | other results
1 | O=C(O)c1ccc(Br)c(NCc2ccc(Sc3ccc(Cl)c(Cl)c3)c([N+](=O)[O-])c2)c1 | > 256 µg/mL | > 256 µg/mL | > 256 µg/mL | > 256 µg/mL | 4 µg/mL (≈ 7.57 µM) | > 256 µg/mL | – | – | – | – | – | – | – | – | selectivity ratio [1]: 18; CC50 (A549): 67.7 µM; selectivity ratio [2]: 24; CC50 (HepG2): 92.6 µM
2 | O=C(O)c1ccc(Cl)c(NCc2ccc(Sc3ccc(Cl)c(Cl)c3)c([N+](=O)[O-])c2)c1 | > 256 µg/mL | > 256 µg/mL | > 256 µg/mL | > 256 µg/mL | – | > 256 µg/mL | 4 µg/mL (≈ 8.27 µM) | 4.82 | 8 µg/mL (≈ 16.5 µM) | 4 µg/mL (≈ 8.27 µM) | 4 µg/mL (≈ 8.27 µM) | 4 µg/mL (≈ 8.27 µM) | 4 µg/mL (≈ 8.27 µM) | 8 µg/mL (≈ 16.5 µM) | hemolysis [4]: < 10%; selectivity ratio [1]: 28; CC50 (A549): 116 µM; selectivity ratio [2]: 27; CC50 (HepG2): 110 µM
3 | CO[C@H]1/C=C/O[C@@]2(C)Oc3c(C)c(O)c4c(O)c(c(/C=N/N5CCN(C)CC5)c(O)c4c3C2=O)NC(=O)/C(C)=C\C=C\[C@H](C)[C@H](O)[C@@H](C)[C@@H](O)[C@@H](C)[C@H](OC(C)=O)[C@@H]1C [RIFAMPIN] | – | – | – | – | 0.0625 µg/mL (≈ 0.0759 µM) | – | 0.03 µg/mL (≈ 0.0365 µM) | – | 0.03 µg/mL (≈ 0.0365 µM) | 0.03 µg/mL (≈ 0.0365 µM) | 0.03 µg/mL (≈ 0.0365 µM) | 4 µg/mL (≈ 4.86 µM) | 0.03 µg/mL (≈ 0.0365 µM) | 0.01 µg/mL (≈ 0.0122 µM) | Activity (Streptococcus pneumoniae [10]): Active
4 | Nc1ccc(Sc2ccc(C(=O)c3ccccc3C(=O)O)cc2[N+](=O)[O-])cc1 | > 256 µg/mL | > 256 µg/mL | > 256 µg/mL | > 256 µg/mL | – | > 256 µg/mL | – | – | – | – | – | – | – | – | MIC (Streptococcus pneumoniae [11]): 128 µg/mL (≈ 325 µM)
5 | CN[C@H](CC(C)C)C(=O)N[C@H]1C(=O)N[C@@H](CC(N)=O)C(=O)N[C@H]2C(=O)N[C@H]3C(=O)N[C@H](C(=O)N[C@H](C(=O)O)c4cc(O)cc(O)c4-c4cc3ccc4O)[C@H](O)c3ccc(c(Cl)c3)Oc3cc2cc(c3O[C@@H]2O[C@H](CO)[C@@H](O)[C@H](O)[C@H]2O[C@H]2C[C@](C)(N)[C@H](O)[C@H](C)O2)Oc2ccc(cc2Cl)[C@H]1O [VANCOMYCIN] | – | – | – | – | 1 µg/mL (≈ 0.69 µM) | – | 1 µg/mL (≈ 0.69 µM) | – | – | 1 µg/mL (≈ 0.69 µM) | 1 µg/mL (≈ 0.69 µM) | 1 µg/mL (≈ 0.69 µM) | – | – | –
6 | Nc1cc(Cl)ccc1Sc1ccc(C(=O)c2ccccc2C(=O)O)cc1[N+](=O)[O-] | > 256 µg/mL | > 256 µg/mL | > 256 µg/mL | > 256 µg/mL | – | > 256 µg/mL | – | – | – | – | – | – | – | – | MIC (Streptococcus pneumoniae [11]): 64 µg/mL (≈ 149 µM)
7 | Nc1cccc(Sc2ccc(C(=O)c3ccccc3C(=O)O)cc2[N+](=O)[O-])c1 | > 256 µg/mL | > 256 µg/mL | > 256 µg/mL | > 256 µg/mL | – | > 256 µg/mL | – | – | – | – | – | – | – | – | MIC (Streptococcus pneumoniae [11]): 64 µg/mL (≈ 162 µM)
8 | Nc1ccccc1Sc1ccc(C(=O)Nc2ccc(C(=O)O)cc2)cc1[N+](=O)[O-] | > 256 µg/mL | > 256 µg/mL | > 256 µg/mL | > 256 µg/mL | 256 µg/mL (≈ 625 µM) | > 256 µg/mL | – | 4.01 | – | – | – | – | – | – | –
9 | O=C(O)c1c(Cl)cccc1NCc1ccc(Sc2ccc(Cl)c(Cl)c2)c([N+](=O)[O-])c1 | > 256 µg/mL | > 256 µg/mL | > 256 µg/mL | > 256 µg/mL | – | > 256 µg/mL | 4 µg/mL (≈ 8.27 µM) | 4.60 | 8 µg/mL (≈ 16.5 µM) | 2 µg/mL (≈ 4.13 µM) | 8 µg/mL (≈ 16.5 µM) | 8 µg/mL (≈ 16.5 µM) | 4 µg/mL (≈ 8.27 µM) | 8 µg/mL (≈ 16.5 µM) | selectivity ratio [1]: 11; CC50 (A549): 93.3 µM; selectivity ratio [2]: 12; CC50 (HepG2): 97.7 µM
10 | O=C(O)c1cccc(NCc2ccc(Sc3ccc(Cl)c(Cl)c3)c([N+](=O)[O-])c2)c1 | > 256 µg/mL | > 256 µg/mL | > 256 µg/mL | > 256 µg/mL | – | > 256 µg/mL | 8 µg/mL (≈ 17.8 µM) | 4.37 | 8 µg/mL (≈ 17.8 µM) | 8 µg/mL (≈ 17.8 µM) | 8 µg/mL (≈ 17.8 µM) | 8 µg/mL (≈ 17.8 µM) | 8 µg/mL (≈ 17.8 µM) | 8 µg/mL (≈ 17.8 µM) | –
11 | O=C(O)c1ccccc1C(=O)c1ccc(Sc2ccc(Cl)c(Cl)c2)cc1 | > 256 µg/mL | > 256 µg/mL | > 256 µg/mL | > 256 µg/mL | 16 µg/mL (≈ 39.7 µM) | > 256 µg/mL | – | 4.17 | – | – | – | – | – | – | –
12 | O=C(O)c1cc(NCc2ccc(Sc3ccc(Cl)c(Cl)c3)c([N+](=O)[O-])c2)ccc1Cl | > 256 µg/mL | > 256 µg/mL | > 256 µg/mL | > 256 µg/mL | 256 µg/mL (≈ 529 µM) | > 256 µg/mL | – | – | – | – | – | – | – | – | –

Reference: ChEMBL document CHEMBL4616723, “Discovery of Antibacterials That Inhibit Bacterial RNA Polymerase Interactions with Sigma Factors” (J Med Chem, 2020)
